# Assay results reported in ChEMBL document CHEMBL3286203, “Reactive oxygen species (ROS) inducible DNA cross-linking agents and their effect on cancer cells and normal lymphocytes” (J Med Chem, 2014).
# Activity calls are given as the source filed them. The rule behind the calls is not given here.
# Assays:
# MDA-MB-435 = assay: Cytotoxicity against human MDA-MB-435 cells assessed as growth inhibition at 10 uM after 48 hrs by SRB assay; format: functional, cell-based
# In short: (§1)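 Single-dose screen run by the NCI Developmental Therapeutics Program (NCI-60). Cells were grown in RPMI 1640 with 5% fetal bovine serum and 2 mM L-glutamine. They were plated at 5000–40 000 cells/well, depending on doubling time. Each line was run in two plates and exposed to 10 μM drug for 48 h at 37 °C, 5% CO2, 100% humidity. Read-out was growth percent.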
# KM12 = assay: Cytotoxicity against human KM12 cells assessed as growth inhibition at 10 uM after 48 hrs by SRB assay; format: functional, cell-based
# In short: (§2)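 NCI DTP 60-cell-line screen run at the NCI. Cells were grown in RPMI 1640 with 5% FBS and 2 mM L-glutamine. They were seeded at 5000–40 000 cells/well depending on doubling time and grown in two plates per line. Each was exposed to a single 10 μM dose for 48 h at 37 °C, 5% CO2, 95% air, 100% humidity. Read-out was percent growth.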
# BT-549 = assay: Cytotoxicity against human BT549 cells assessed as growth inhibition at 10 uM after 48 hrs by SRB assay; format: functional, cell-based; in short: as §2
# UACC-257 = assay: Cytotoxicity against human UACC257 cells assessed as growth inhibition at 10 uM after 48 hrs by SRB assay; format: functional, cell-based
# In short: (§3)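 NCI-60 DTP human tumour line screen. Cells grown in RPMI 1640 with 5% fetal bovine serum and 2 mM L-glutamine, plated at 5000–40 000 cells/well according to doubling time. Single dose of 10 μM for 48 h at 37 °C, 5% CO2, 95% air, 100% humidity, two plates per line. Read-out is growth percent.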
# NCI/ADR-RES = assay: Cytotoxicity against human NCI-ADR-RES cells assessed as growth inhibition at 10 uM after 48 hrs by SRB assay; format: functional, cell-based; in short: as §1
# Hs-578T = assay: Cytotoxicity against human Hs578T cells assessed as growth inhibition at 10 uM after 48 hrs by SRB assay; format: functional, cell-based; in short: as §2
# COLO 205 = assay: Cytotoxicity against human COLO205 cells assessed as growth inhibition at 10 uM after 48 hrs by SRB assay; format: functional, cell-based; in short: as §2
# M14 = assay: Cytotoxicity against human M14 cells assessed as growth inhibition at 10 uM after 48 hrs by SRB assay; format: functional, cell-based; in short: as §2
# MCF7 = assay: Cytotoxicity against human MCF7 cells assessed as growth inhibition at 10 uM after 48 hrs by SRB assay; format: functional, cell-based; in short: as §1
# Malme-3M = assay: Cytotoxicity against human MALME-3M cells assessed as growth inhibition at 10 uM after 48 hrs by SRB assay; format: functional, cell-based; in short: as §2
# EKVX = assay: Cytotoxicity against human EKVX cells assessed as growth inhibition at 10 uM after 48 hrs by SRB assay; format: functional, cell-based; in short: as §2
# CAKI-1 = assay: Cytotoxicity against human Caki1 cells assessed as growth inhibition at 10 uM after 48 hrs by SRB assay; format: functional, cell-based; in short: as §2
# UACC-62 = assay: Cytotoxicity against human UACC62 cells assessed as growth inhibition at 10 uM after 48 hrs by SRB assay; format: functional, cell-based; in short: as §3
# PC-3 = assay: Cytotoxicity against human PC3 cells assessed as growth inhibition at 10 uM after 48 hrs by SRB assay; format: functional, cell-based; in short: as §1
# NCI-H23 = assay: Cytotoxicity against human NCI-H23 cells assessed as growth inhibition at 10 uM after 48 hrs by SRB assay; format: functional, cell-based; in short: as §1
# NCI-H460 = assay: Cytotoxicity against human NCI-H460 cells assessed as growth inhibition at 10 uM after 48 hrs by SRB assay; format: functional, cell-based; in short: as §1
# A498 = assay: Cytotoxicity against human A498 cells assessed as growth inhibition at 10 uM after 48 hrs by SRB assay; format: functional, cell-based; in short: as §2
# SNB-19 = assay: Cytotoxicity against human SNB19 cells assessed as growth inhibition at 10 uM after 48 hrs by SRB assay; format: functional, cell-based; in short: as §3
# HOP-62 = assay: Cytotoxicity against human HOP62 cells assessed as growth inhibition at 10 uM after 48 hrs by SRB assay; format: functional, cell-based; in short: as §2
# RPMI-8226 = assay: Cytotoxicity against human RPMI8226 cells assessed as growth inhibition at 10 uM after 48 hrs by SRB assay; format: functional, cell-based; in short: as §1
# OVCAR-5 = assay: Cytotoxicity against human OVCAR5 cells assessed as growth inhibition at 10 uM after 48 hrs by SRB assay; format: functional, cell-based; in short: as §1
# HCT-116 = assay: Cytotoxicity against human HCT116 cells assessed as growth inhibition at 10 uM after 48 hrs by SRB assay; format: functional, cell-based; in short: as §2
# HCC 2998 = assay: Cytotoxicity against human HCC2998 cells assessed as growth inhibition at 10 uM after 48 hrs by SRB assay; format: functional, cell-based; in short: as §2
# [1] = Induction of [32P]-labeled 49-mer oligonucleotide duplex DNA 12 with GNC sequence at terminus (unknown origin) interstrand cross-linking at 1 mM after 16 hrs by PAGE in presence of H2O2
# In short: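 32P-labelled 12a (1.0 μM) annealed with 1.5 equiv of 12b in 10 mM potassium phosphate pH 7 / 100 mM NaCl (65 °C for 3 min, then slow cooling). Duplex incubated with compound (final 1 μM–5 mM), with or without H2O2, in NaCl and potassium phosphate pH 8 at room temperature for 16 h. Quenched in formamide; 20% denaturing PAGE.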
# SNB-75 = assay: Cytotoxicity against human SNB75 cells assessed as growth inhibition at 10 uM after 48 hrs by SRB assay; format: functional, cell-based; in short: as §3
# NCI-H522 = assay: Cytotoxicity against human NCI-H522 cells assessed as growth inhibition at 10 uM after 48 hrs by SRB assay; format: functional, cell-based; in short: as §1
# SF-295 = assay: Cytotoxicity against human SF295 cells assessed as growth inhibition at 10 uM after 48 hrs by SRB assay; format: functional, cell-based; in short: as §1
# OVCAR-3 = assay: Cytotoxicity against human OVCAR3 cells assessed as growth inhibition at 10 uM after 48 hrs by SRB assay; format: functional, cell-based; in short: as §1
# SN12C = assay: Cytotoxicity against human SN12C cells assessed as growth inhibition at 10 uM after 48 hrs by SRB assay; format: functional, cell-based; in short: as §3
# SW-620 = assay: Cytotoxicity against human SW620 cells assessed as growth inhibition at 10 uM after 48 hrs by SRB assay; format: functional, cell-based; in short: as §3
# HT-29 = assay: Cytotoxicity against human HT-29 cells assessed as growth inhibition at 10 uM after 48 hrs by SRB assay; format: functional, cell-based; in short: as §2
# SK-MEL-5 = assay: Cytotoxicity against human SK-MEL-5 cells assessed as growth inhibition at 10 uM after 48 hrs by SRB assay; format: functional, cell-based; in short: as §1
# OVCAR-8 = assay: Cytotoxicity against human OVCAR8 cells assessed as growth inhibition at 10 uM after 48 hrs by SRB assay; format: functional, cell-based; in short: as §1
# HL-60(TB) = assay: Cytotoxicity against human HL-60(TB) cells assessed as growth inhibition at 10 uM after 48 hrs by SRB assay; format: functional, cell-based; in short: as §2
# U-251 = assay: Cytotoxicity against human U251 cells assessed as growth inhibition at 10 uM after 48 hrs by SRB assay; format: functional, cell-based; in short: as §3
# OVCAR-4 = assay: Cytotoxicity against human OVCAR4 cells assessed as growth inhibition at 10 uM after 48 hrs by SRB assay; format: functional, cell-based; in short: as §1
# SK-OV-3 = assay: Cytotoxicity against human SKOV3 cells assessed as growth inhibition at 10 uM after 48 hrs by SRB assay; format: functional, cell-based; in short: as §1
smiles,measurement,setting,value
CC1(C)OB(c2ccc(N(CCCl)CCOS(C)(=O)=O)cc2)OC1(C)C,growth inhibition (GI),MDA-MB-435,Active
same,growth inhibition (GI),KM12,Active
same,growth inhibition (GI),BT-549,Active
same,growth inhibition (GI),UACC-257,Active
same,growth inhibition (GI),NCI/ADR-RES,Active
same,growth inhibition (GI),Hs-578T,Active
same,growth inhibition (GI),COLO 205,Active
same,growth inhibition (GI),M14,Active
same,growth inhibition (GI),MCF7,Active
same,growth inhibition (GI),Malme-3M,Active
same,growth inhibition (GI),EKVX,Active
same,growth inhibition (GI),CAKI-1,Active
same,growth inhibition (GI),UACC-62,Active
same,growth inhibition (GI),PC-3,Active
same,growth inhibition (GI),NCI-H23,Active
same,growth inhibition (GI),NCI-H460,Active
same,growth inhibition (GI),A498,Active
same,growth inhibition (GI),SNB-19,Active
same,growth inhibition (GI),HOP-62,Active
same,growth inhibition (GI),RPMI-8226,Active
same,growth inhibition (GI),OVCAR-5,Active
same,growth inhibition (GI),HCT-116,Active
same,growth inhibition (GI),HCC 2998,Active
same,Activity,[1],37%
same,growth inhibition (GI),SNB-75,Active
same,growth inhibition (GI),NCI-H522,Active
same,growth inhibition (GI),SF-295,Active
same,growth inhibition (GI),OVCAR-3,Active
same,growth inhibition (GI),SN12C,Active
same,growth inhibition (GI),SW-620,Active
same,growth inhibition (GI),HT-29,Active
same,growth inhibition (GI),SK-MEL-5,Active
same,growth inhibition (GI),OVCAR-8,Active
same,growth inhibition (GI),HL-60(TB),Active
same,growth inhibition (GI),U-251,Active
same,growth inhibition (GI),OVCAR-4,Active
same,growth inhibition (GI),SK-OV-3,Active
